Results as given in ChEMBL document CHEMBL4706774, “Creation of Fluorescent RXR Antagonists Based on CBTF-EE and Application to a Fluorescence Polarization Binding Assay” (ACS Med Chem Lett, 2021).
Active and inactive are the calls of the source. The calls are words filed in the database; no cut-off is given here.

What was measured:
[1] = target: T1, Retinoic acid receptor RXR-alpha (Homo sapiens) (UniProt P19793); test: Antagonist activity against human RXRalpha expressed in COS1 cells incubated for 18 hrs by SEAP reporter gene assay; type: cell-based; conditions: COS-1, filed as antagonist
T1 sequence (whole entry): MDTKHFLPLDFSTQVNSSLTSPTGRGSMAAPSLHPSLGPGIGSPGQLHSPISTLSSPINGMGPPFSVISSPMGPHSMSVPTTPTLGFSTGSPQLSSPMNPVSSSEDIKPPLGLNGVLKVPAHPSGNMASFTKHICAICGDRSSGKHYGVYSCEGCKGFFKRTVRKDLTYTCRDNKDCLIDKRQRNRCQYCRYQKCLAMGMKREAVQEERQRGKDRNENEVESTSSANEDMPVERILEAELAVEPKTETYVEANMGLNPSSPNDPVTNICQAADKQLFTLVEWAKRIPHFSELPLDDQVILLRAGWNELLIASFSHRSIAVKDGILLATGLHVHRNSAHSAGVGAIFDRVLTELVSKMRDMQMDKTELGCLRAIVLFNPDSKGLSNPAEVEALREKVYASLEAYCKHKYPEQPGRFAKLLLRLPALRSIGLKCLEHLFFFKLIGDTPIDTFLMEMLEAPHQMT

[2] = Fluorescence property of compound in EtOH assessed as excitation wavelength by UV-visible spectrophotometric method; type: physicochemical
[3] = target: T2, Retinoic acid receptor RXR-alpha (Homo sapiens, UniProt P19793); test: Binding affinity to human RXRalpha-LBD (224 to 462 residues) expressed in Escherichia coli BL21(DE3) incubated for 2 hrs by fluorescence assay
T2 sequence (P19793 whole entry): T1 sequence (whole entry)

[4] = Fluorescence property of compound in EtOH assessed as emission wavelength by UV-visible spectrophotometric method; type: physicochemical
[5] = Fluorescence property of compound in MeOH assessed as molar extinction coefficient by UV-visible spectrophotometric method; type: physicochemical
[6] = Fluorescence property of compound in EtOH assessed as molar extinction coefficient by UV-visible spectrophotometric method; type: physicochemical
[7] = Fluorescence property of compound in MeOH assessed as quantum yield by UV-visible spectrophotometric method; type: physicochemical
[8] = Fluorescence property of compound in MeOH assessed as excitation wavelength by UV-visible spectrophotometric method; type: physicochemical
Summary of the method: (§1)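 Fluorescence excitation and emission spectra recorded on the compound at 1 μM in MeOH solution. Maxima of excitation and emission taken from these spectra.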

[9] = Fluorescence property of compound in MeOH assessed as emission wavelength by UV-visible spectrophotometric method; type: physicochemical; summary of the method: as §1
[10] = Fluorescence property of compound in EtOH assessed as quantum yield by UV-visible spectrophotometric method; type: physicochemical
[11] = target: T2, Retinoic acid receptor RXR-alpha; test: Binding affinity to human RXRalpha-LBD (224 to 462 residues) expressed in Escherichia coli BL21(DE3) incubated for 1 hr by fluorescence polarization assay

| Activity [1] | Activity [2] | Kd [3] | Activity [4] | Activity [5] | Activity [6] | Activity [7] | Activity [8] | Activity [9] | Activity [10] | Kd [11] | Compound |
| --- | --- | --- | --- | --- | --- | --- | --- | --- | --- | --- | --- |
| Active | 461 nm | 629 nM | 527 nm | 6.7 10^3L/mol | 8.4 10^3L/mol | 0.224 | 464 nm | 530 nm | 0.237 |  | CC1(C)CCC(C)(C)c2cc(-n3c(C(F)(F)F)nc4cc(C(=O)O)ccc43)c(OCCOCCNc3ccc([N+](=O)[O-])c4nonc34)cc21 |
| Active | 499 nm | 761 nM | 509 nm | 2.8 10^4L/mol | 2.8 10^4L/mol | 0.349 | 499 nm | 508 nm | 0.471 | 375 nM | CC1=CC(C)=[N+]2C1=C(c1ccc(C(=O)NCCOCCOc3cc4c(cc3-n3c(C(F)(F)F)nc5cc(C(=O)O)ccc53)C(C)(C)CCC4(C)C)cc1)c1c(C)cc(C)n1[B-]2(F)F |
